The record followed here is ChEMBL document CHEMBL1138713 (Bioorg Med Chem Lett, 2004).

In the experiment the test system is Trypanosoma cruzi. Kind of experiment: Ability to cause lysis of trypomastigote form of Trypanosoma cruzi was determined. Format: functional, organism-based. A digest of the protocol:
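Bloodstream trypomastigotes (Y strain) harvested from mice inoculated intraperitoneally with 10⁵ parasites; assay in Dulbecco's modified Eagle medium; DMSO stocks, final solvent ≤0.5%.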

Where only a bound is given, the exact number is not on record here.

`Cn1c([N+](=O)[O-])cnc1-c1nnc(N/N=C/c2ccc(Cl)cc2)s1`: it took 38.4 µM to reach half-maximal inhibition (IC50).
Under `COc1ccc(/C=N/Nc2nnc(-c3ncc([N+](=O)[O-])n3C)s2)cc1O` stands 50.5 µM; under `Cn1c([N+](=O)[O-])cnc1-c1nnc(N/N=C/c2ccc(O)cc2)s1`, 11.6 µM; under `Cn1c([N+](=O)[O-])cnc1-c1nnc(N/N=C/c2cc(C(C)(C)C)c(O)c(C(C)(C)C)c2)s1`, 33.2 µM.
The compound `Cn1c([N+](=O)[O-])cnc1-c1nnc(N/N=C/c2ccccc2)s1` displayed an IC50 greater than 200 µM.
Compound `O=[N+]([O-])c1ccc(/C=N/Nc2nnc(-c3ccccc3)s2)cc1` returned an IC50 greater than 200 µM.
In turn, `CC(C)(C)c1cc(/C=N/Nc2nnc(-c3ccccc3)s2)cc(C(C)(C)C)c1O` showed an IC50 of 136 µM.
Compound `Oc1ccc(/C=N/Nc2nnc(-c3ccccc3)s2)cc1O` returned an IC50 of 63.4 µM.
Under `Cn1c([N+](=O)[O-])cnc1-c1nnc(N/N=C/c2ccc(F)cc2)s1` stands greater than 200 µM.
In turn, `C(=N\Nc1nnc(-c2ccccc2)s1)/c1ccccc1` came in with an IC50 greater than 200 µM.
Compound `Cn1c([N+](=O)[O-])cnc1-c1nnc(N/N=C/c2ccc(Br)cc2)s1` registered an IC50 of 17 µM.
In turn, `Cn1c([N+](=O)[O-])cnc1-c1nnc(N/N=C/c2ccc3c(c2)OCO3)s1` yielded an IC50 greater than 200 µM.
In the case of `COc1cccc(/C=N/Nc2nnc(-c3ncc([N+](=O)[O-])n3C)s2)c1O` it was greater than 200 µM; in that of `Cn1c([N+](=O)[O-])cnc1-c1nnc(N/N=C/c2ccc([N+](=O)[O-])cc2)s1`, 22 µM; in that of `Cn1c([N+](=O)[O-])cnc1-c1nnc(N/N=C/c2ccccc2O)s1`, 54.2 µM.
In the case of `COc1cc(/C=N/Nc2nnc(-c3ncc([N+](=O)[O-])n3C)s2)ccc1O` it was greater than 200 µM; in that of `Cn1c([N+](=O)[O-])cnc1-c1nnc(N/N=C/c2ccc(OC(F)(F)F)cc2)s1`, greater than 200 µM.
In the case of `COc1ccc(/C=N/Nc2nnc(-c3ncc([N+](=O)[O-])n3C)s2)cc1` it was greater than 200 µM; in that of `Oc1ccc(/C=N/Nc2nnc(-c3ccccc3)s2)cc1`, greater than 200 µM; in that of `Oc1ccccc1/C=N/Nc1nnc(-c2ccccc2)s1`, greater than 200 µM.
`Cn1c([N+](=O)[O-])cnc1-c1nnc(N/N=C\c2ccc(O)c(O)c2)s1` [BRAZILIZONE A]: the IC50 was found to be 5.3 µM.

As a reminder, the IC50 is the concentration at which inhibition is half-maximal.
